# Source: ChEMBL document CHEMBL2390870, “Coumarin chalcone fibrates: a new structural class of lipid lowering agents” (2013)
# Active and inactive are the calls of the source. The rule behind the calls is not given here.
# Experiments:
# Rattus norvegicus [1] = assay: Antihyperlipidemic activity in triton WR-1339-induced Charles-Foster rat assessed as increase in post heparin lipolytic activity at 100 mg/kg, po after 18 hrs by spectrophotometric analysis relative to control; format: functional
# Summary of the method: (§1)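 Triton WR-1339 400 mg/kg i.p. in male Charles Foster rats (six per group), with test agent in 0.2% gum acacia given orally at the same time. Post-heparin plasma lipolytic activity read after 18 h as nmol free fatty acids formed/h/ml plasma; percent change; mean ± SD; t-test.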
# Rattus norvegicus [2] = assay: Antihyperlipidemic activity in triton WR-1339-induced Charles-Foster rat assessed as decrease in plasma triglyceride level at 100 mg/kg, po after 18 hrs relative to control; format: functional; design: scale not given: the % may be the effect or the level left
# Summary of the method: (§2)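 Male adult Charles Foster rats (200–225 g), six per group; hyperlipidemia induced by triton WR-1339 400 mg/kg i.p.; test agent macerated with 0.2% w/v gum acacia in water and given orally at the same time, with diet withdrawn; vehicle to controls. After 18 h, plasma was obtained by centrifugation at 2500 g, 4 °C, 10 min and diluted 1:3 in saline. Mean ± SD; Student's t-test.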
# Rattus norvegicus [3] = assay: Antihyperlipidemic activity in triton WR-1339-induced Charles-Foster rat assessed as decrease in plasma phospholipid level at 100 mg/kg, po after 18 hrs relative to control; format: functional; design: scale not given: the % may be the effect or the level left; summary of the method: as §2
# Rattus norvegicus [4] = assay: Antihyperlipidemic activity in triton WR-1339-induced Charles-Foster rat assessed as decrease in plasma total cholesterol level at 100 mg/kg, po after 18 hrs relative to control; format: functional; design: scale not given: the % may be the effect or the level left; summary of the method: as §2
# Rattus norvegicus [5] = assay: Antihyperlipidemic activity in triton WR-1339-induced Charles-Foster rat assessed as increase in post heparin lipolytic activity at 200 mg/kg, po after 18 hrs by spectrophotometric analysis relative to control; format: functional; summary of the method: as §1
# Rattus norvegicus [6] = assay: Antihyperlipidemic activity in triton WR-1339-induced Charles-Foster rat assessed as increase in post heparin lipolytic activity at 50 mg/kg, po after 18 hrs by spectrophotometric analysis relative to control; format: functional; summary of the method: as §1
# Rattus norvegicus [7] = assay: Antihyperlipidemic activity in triton WR-1339-induced Charles-Foster rat assessed as decrease in plasma triglyceride level at 200 mg/kg, po after 18 hrs relative to control; format: functional; design: scale not given: the % may be the effect or the level left; summary of the method: as §2
# Rattus norvegicus [8] = assay: Antihyperlipidemic activity in triton WR-1339-induced Charles-Foster rat assessed as decrease in plasma phospholipid level at 200 mg/kg, po after 18 hrs relative to control; format: functional; design: scale not given: the % may be the effect or the level left; summary of the method: as §2
# Rattus norvegicus [9] = assay: Antihyperlipidemic activity in triton WR-1339-induced Charles-Foster rat assessed as decrease in plasma total cholesterol level at 200 mg/kg, po after 18 hrs relative to control; format: functional; design: scale not given: the % may be the effect or the level left; summary of the method: as §2
# Rattus norvegicus [10] = assay: Antihyperlipidemic activity in triton WR-1339-induced Charles-Foster rat assessed as decrease in plasma triglyceride level at 50 mg/kg, po after 18 hrs relative to control; format: functional; design: scale not given: the % may be the effect or the level left; summary of the method: as §2
# Rattus norvegicus [11] = assay: Antihyperlipidemic activity in triton WR-1339-induced Charles-Foster rat assessed as decrease in plasma phospholipid level at 50 mg/kg, po after 18 hrs relative to control; format: functional; design: scale not given: the % may be the effect or the level left; summary of the method: as §2
# Rattus norvegicus [12] = assay: Antihyperlipidemic activity in triton WR-1339-induced Charles-Foster rat assessed as decrease in plasma total cholesterol level at 50 mg/kg, po after 18 hrs relative to control; format: functional; design: scale not given: the % may be the effect or the level left; summary of the method: as §2
# Rattus norvegicus [13] = assay: Antihyperlipidemic activity in triton WR-1339-induced Charles-Foster rat assessed as increase in liver lipoprotein lipase activity at 100 mg/kg, po after 18 hrs; format: functional, organism-based; design: dose 100 mg/kg
# Rattus norvegicus [14] = assay: Antihyperlipidemic activity in triton WR-1339-induced Charles-Foster rat assessed as increase in plasma HDL level at 100 mg/kg, po after 18 hrs; format: functional, organism-based; design: dose 100 mg/kg; summary of the method: as §2
# Rattus norvegicus [15] = assay: Antihyperlipidemic activity in triton WR-1339-induced Charles-Foster rat assessed as decrease in plasma LDL level at 100 mg/kg, po after 18 hrs; format: functional, organism-based; design: dose 100 mg/kg; summary of the method: as §2
# Rattus norvegicus [16] = assay: Antihyperlipidemic activity in triton WR-1339-induced Charles-Foster rat assessed as decrease in plasma VLDL level at 100 mg/kg, po after 18 hrs; format: functional, organism-based; design: dose 100 mg/kg; summary of the method: as §2
SMILES,Activity (Rattus norvegicus [1]),Activity (Rattus norvegicus [2]),Activity (Rattus norvegicus [3]),Activity (Rattus norvegicus [4]),further results
CCOC(=O)COc1ccc(C(=O)/C=C/c2cc(C(C)(C)C)c3oc(=O)c(C(=O)OCC)cc3c2)cc1,5%,11%,11%,13%,–
CCOC(=O)c1cc2cc(/C=C/C(=O)c3ccc(OC(C)C(=O)OCC)cc3)cc(C(C)CC)c2oc1=O (stereo unspecified),5%,9%,9%,10%,–
CCOC(=O)c1cc2cc(/C=C/C(=O)c3ccc(OC(C)C(=O)OCC)cc3)cc(C)c2oc1=O (stereo unspecified),6%,11%,12%,10%,–
CCOC(=O)c1cc2cc(/C=C/C(=O)c3ccc(OC(C)(C)C(=O)OCC)cc3)cc(C(C)CC)c2oc1=O (stereo unspecified),15%,23%,23%,22%,Activity (Rattus norvegicus [5]): 15%; Activity (Rattus norvegicus [6]): 13%; Activity (Rattus norvegicus [7]): 25%; Activity (Rattus norvegicus [8]): 24%; Activity (Rattus norvegicus [9]): 23%; Activity (Rattus norvegicus [10]): 16%; Activity (Rattus norvegicus [11]): 16%; Activity (Rattus norvegicus [12]): 18%
CC(C)c1cc(/C=C/C(=O)c2ccc(OCC(=O)O)cc2)cc2cc(C(=O)O)c(=O)oc12,3%,8%,7%,9%,–
CCOC(=O)CCCOc1ccc(C(=O)/C=C/c2cc(C(C)(C)C)c3oc(=O)c(C(=O)OCC)cc3c2)cc1,5%,11%,11%,12%,–
CCOC(=O)c1cc2cc(/C=C/C(=O)c3ccc(OC(C)(C)C(=O)OCC)cc3)cc(C)c2oc1=O,5%,8%,10%,10%,–
CCOC(=O)COc1ccc(C(=O)/C=C/c2cc(C(C)C)c3oc(=O)c(C(=O)OCC)cc3c2)cc1,15%,22%,20%,21%,–
CCOC(=O)COc1ccc(C(=O)/C=C/c2cc(C(C)CC)c3oc(=O)c(C(=O)OCC)cc3c2)cc1 (stereo unspecified),8%,11%,12%,11%,–
CCOC(=O)C(C)Oc1ccc(C(=O)/C=C/c2cc(C)c(O)c(C=O)c2)cc1 (stereo unspecified),6%,11%,13%,12%,–
Cc1ccc(C)c(OCCCC(C)(C)C(=O)O)c1 [GEMFIBROZIL],19%,33%,30%,32%,–
CCOC(=O)CCCOc1ccc(C(=O)/C=C/c2cc(C)c3oc(=O)c(C(=O)OCC)cc3c2)cc1,12%,16%,17%,19%,–
CCC(C)c1cc(/C=C/C(=O)c2ccc(OC(C)(C)C(=O)O)cc2)cc2cc(C(=O)O)c(=O)oc12 (stereo unspecified),4%,9%,8%,8%,–
CCOC(=O)c1cc2cc(/C=C/C(=O)c3ccc(OC(CC)C(=O)OCC)cc3)cc(C)c2oc1=O (stereo unspecified),10%,14%,15%,14%,–
CCOC(=O)COc1ccc(C(=O)/C=C/c2cc(C)c3oc(=O)c(C(=O)OCC)cc3c2)cc1,2%,8%,8%,6%,–
CCC(C)c1cc(/C=C/C(=O)c2ccc(OCC(=O)O)cc2)cc2cc(C(=O)O)c(=O)oc12 (stereo unspecified),3%,9%,9%,8%,–
Cc1cc(/C=C/C(=O)c2ccc(OC(C)C(=O)O)cc2)cc2cc(C(=O)O)c(=O)oc12 (stereo unspecified),17%,25%,24%,26%,Activity (Rattus norvegicus [13]): Active; Activity (Rattus norvegicus [14]): Active; Activity (Rattus norvegicus [15]): Active; Activity (Rattus norvegicus [16]): Active; Activity (Rattus norvegicus [5]): 17%; Activity (Rattus norvegicus [6]): 12%; Activity (Rattus norvegicus [7]): 26%; Activity (Rattus norvegicus [8]): 24%; Activity (Rattus norvegicus [9]): 27%; Activity (Rattus norvegicus [10]): 14%; Activity (Rattus norvegicus [11]): 15%; Activity (Rattus norvegicus [12]): 16%
CCOC(=O)CCCOc1ccc(C(=O)/C=C/c2cc(C(C)CC)c3oc(=O)c(C(=O)OCC)cc3c2)cc1 (stereo unspecified),7%,12%,12%,13%,–
CCOC(=O)C(C)Oc1ccc(C(=O)/C=C/c2cc(C=O)c(O)c(C(C)CC)c2)cc1 (stereo unspecified),5%,11%,11%,13%,–
